What was measured:
[1] = Drug distribution in mouse S37 cell nuclear membrane at 1 uM for 4 hrs by laser scanning confocal microscopic analysis; assay type: ADME
Procedure, shortened: (§1)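 Mouse sarcoma S37 cells exposed to 1 μM photosensitizer for 4 h, then imaged by laser scanning confocal microscopy with a 63×/1.46 oil objective. Excitation 543 nm at 10 μW; emission collected above 655 nm on an APD detector. Intracellular localization judged against transmitted-light images.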

[2] = Drug distribution in mouse S37 cell membrane at 1 uM for 4 hrs by laser scanning confocal microscopic analysis; assay type: ADME, cell-based; procedure, shortened: as §1
[3] = Drug distribution in mouse S37 cell cytoplasmic vesicles at 1 uM for 4 hrs by laser scanning confocal microscopic analysis; assay type: ADME; procedure, shortened: as §1
[4] = Dark toxicity against mouse S37 cells assessed as cell growth inhibition up to 15 uM after 24 hrs by MTT assay; assay type: cell-based; details: s37, 24 h
Procedure, shortened: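 S37 mouse sarcoma cells in DMEM with 2 mM L-glutamine and 10% FBS, 37 °C, 5% CO2. Compound added 24 h after plating and kept without irradiation for 24 h in the dark. Survival scored visually and by MTT colorimetry.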

[5] = Drug uptake in tumor of F1 mouse implanted with mouse S37 cells at 2.5 mg/kg, iv measured after 2 hrs in presence of He-Ne laser radiation by local fluorescence spectroscopic analysis; assay type: ADME, organism-based, Neoplasm; details: in vivo
Procedure, shortened: (§2)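 Single iv dose of 2.5 mg/kg given to F1 mice bearing S37 sarcoma. Skin, muscle, liver, kidney, spleen and tumor taken from three animals each at 0.25, 0.5, 2, 4 and 24 h and read ex vivo by contact local fluorescence spectroscopy. He–Ne 632.8 nm excitation; 640–900 nm integral normalized to backscattered laser signal (FN).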

[6] = Drug uptake in tumor of F1 mouse implanted with mouse S37 cells at 2.5 mg/kg, iv measured after 24 hrs in presence of He-Ne laser radiation by local fluorescence spectroscopic analysis; assay type: ADME, organism-based, Neoplasm; details: in vivo; procedure, shortened: as §2
[7] = Drug uptake in skin tumor of F1 mouse implanted with mouse S37 cells assessed as normalized fluorescence at 2.5 mg/kg, iv measured up to 24 hrs in presence of He-Ne laser radiation by local fluorescence spectroscopic analysis; assay type: ADME, organism-based; details: in vivo
Procedure, shortened: (§3)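 S37 sarcoma-bearing immunocompetent F1 mice (18−22 g) given PS 2.5 mg/kg iv. Animals sacrificed at 0.25, 0.5, 2, 4 and 24 h, with three animals per time point. Skin, tumor and organ samples were read ex vivo by contact local fluorescence spectroscopy under He−Ne 632.8 nm excitation. Integrated 640−900 nm emission was normalized to the backscattered laser signal to give FN.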

[8] = Drug uptake in liver tumor of F1 mouse implanted with mouse S37 cells assessed as normalized fluorescence at 2.5 mg/kg, iv measured up to 24 hrs post injection in presence of He-Ne laser radiation by local fluorescence spectroscopic analysis; assay type: ADME, organism-based; details: in vivo; procedure, shortened: as §2
[9] = Drug uptake in kidney tumor of F1 mouse implanted with mouse S37 cells assessed as normalized fluorescence at 2.5 mg/kg, iv measured up to 24 hrs post injection in presence of He-Ne laser radiation by local fluorescence spectroscopic analysis; assay type: ADME, organism-based; details: in vivo; procedure, shortened: as §2
[10] = Drug uptake in spleen tumor of F1 mouse implanted with mouse S37 cells assessed as normalized fluorescence at 2.5 mg/kg, iv measured up to 24 hrs post injection in presence of He-Ne laser radiation by local fluorescence spectroscopic analysis; assay type: ADME, organism-based; details: in vivo; procedure, shortened: as §2
[11] = Drug uptake in spleen tumor of F1 mouse implanted with mouse S37 cells assessed as normalized fluorescence at 2.5 mg/kg, iv measured after 24 hrs post injection in presence of He-Ne laser radiation by local fluorescence spectroscopic analysis; assay type: ADME, organism-based; details: in vivo; procedure, shortened: as §2
[12] = Phototoxicity against mouse S37 cells implanted in F1 mouse assessed as tumor growth inhibition at 2.5 mg/kg, iv preincubated for 15 mins with subsequent 150 J/cm2 irradiation measured on day 8 post irradiation relative to control; assay type: functional; details: S37, light or radiation study, read-out: TGI
Procedure, shortened: (§4)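 S37 sarcoma mice treated on day 7 of tumor growth with compound iv; tumors 140–160 mm3 beforehand, droperidol 0.25 mg ip as anesthetic. LED irradiation at 800 ± 21 nm, 100 mW/cm2, 150 J/cm2, given 15 or 30 min after dosing. Controls got iv 0.9% NaCl. Volume = d1×d2×d3×0.52; TGI = […]×100%.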

[13] = Phototoxicity against mouse S37 cells implanted in F1 mouse assessed as tumor growth inhibition at 2.5 mg/kg, iv preincubated for 30 mins with subsequent 150 J/cm2 irradiation measured on day 8 post irradiation relative to control; assay type: functional; details: S37, light or radiation study, read-out: TGI; procedure, shortened: as §4
[14] = Phototoxicity against mouse S37 cells implanted in F1 mouse assessed as tumor growth inhibition at 2.5 mg/kg, iv preincubated for 30 mins with subsequent 150 J/cm2 irradiation measured on day 11 post irradiation relative to control; assay type: functional; details: S37, light or radiation study, read-out: TGI; procedure, shortened: as §4
[15] = Phototoxicity against mouse S37 cells implanted in F1 mouse assessed as tumor growth inhibition at 2.5 mg/kg, iv preincubated for 30 mins with subsequent 150 J/cm2 irradiation measured on day 15 post irradiation relative to control; assay type: functional; details: S37, light or radiation study, read-out: TGI; procedure, shortened: as §4
[16] = Phototoxicity against mouse S37 cells implanted in F1 mouse assessed as tumor growth inhibition at 2.5 mg/kg, iv preincubated for 30 mins with subsequent 150 J/cm2 irradiation measured on day 18 post irradiation relative to control; assay type: functional; details: S37, light or radiation study, read-out: TGI; procedure, shortened: as §4
[17] = Phototoxicity against mouse S37 cells implanted in F1 mouse assessed as tumor growth inhibition at 2.5 mg/kg, iv preincubated for 30 mins with subsequent 150 J/cm2 irradiation measured on day 20 post irradiation relative to control; assay type: functional; details: S37, light or radiation study, read-out: TGI; procedure, shortened: as §4
[18] = Phototoxicity against mouse S37 cells implanted in F1 mouse assessed as tumor growth inhibition at 5 mg/kg, iv preincubated for 15 mins with subsequent 150 J/cm2 irradiation measured on day 8 post irradiation relative to control; assay type: functional; details: S37, light or radiation study, read-out: TGI; procedure, shortened: as §4
Mus musculus = experiment: Toxicity in F1 mouse implanted with mouse S37 cells at 2.5 mg/kg, iv preincubated for 15 to 30 mins with subsequent 150 J/cm2 irradiation measured up to 16 days post irradiation; assay type: organism-based; details: in vivo, 384 h
Procedure, shortened: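 F1 mice bearing S37 sarcoma (140−160 mm3) were treated on day 7 of tumour growth with 2.5 or 5.0 mg/kg iv; controls received iv 0.9% NaCl. Animals were anaesthetised with droperidol 0.25 mg/animal ip. LED irradiation (800 ± 21 nm, 100 mW/cm2, 150 J/cm2) followed 15 or 30 min after dosing. Tumour volume was calculated as d1×d2×d3×0.52, with TGI computed versus controls. Tumour-free animals were followed for 90 d.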

[19] = Drug distribution in mouse S37 cell cytoplasm at 1 uM for 4 hrs by laser scanning confocal microscopic analysis; assay type: ADME; procedure, shortened: as §1
[20] = Drug distribution in mouse S37 cell cytoplasmic vesicles at 1 uM for 4 hrs by microspectroscopy; assay type: ADME
[21] = Drug uptake in tumor of F1 mouse implanted with mouse S37 cells assessed as normalized fluorescence units at 2.5 mg/kg, iv measured after 30 mins in presence of He-Ne laser radiation by local fluorescence spectroscopic analysis; assay type: ADME, organism-based, Neoplasm; details: in vivo, 0.5 h; procedure, shortened: as §3

| Structure (SMILES) | Drug uptake [1] | Drug uptake [2] | Drug uptake [3] | Activity [4] | Drug uptake [5] | Drug uptake [6] | Flu intensity [7] | Drug uptake [8] | Drug uptake [9] | Drug uptake [10] | inhibition in vivo at 2.5 mg/kg [13] | inhibition in vivo at 2.5 mg/kg [14] | inhibition in vivo at 2.5 mg/kg [15] | inhibition in vivo at 2.5 mg/kg [16] | inhibition in vivo at 2.5 mg/kg [17] | Activity (Mus musculus) | Drug uptake [19] | Drug uptake [20] | further results |
| --- | --- | --- | --- | --- | --- | --- | --- | --- | --- | --- | --- | --- | --- | --- | --- | --- | --- | --- | --- |
| CCCO/N=C(\C)c1c(C)c2cc3nc(c4c5[nH]c(cc6nc(cc1[nH]2)[C@H](C)[C@H]6CC)c(C)c5C(=O)N(OCCC)C4=O)[C@@H](CCC(=O)OC)[C@@H]3C | Not Active | Not Active | Active | Non-Toxic | Active | Not Active | 2 RU | Active | Active | Active | 100% | 88.6% | 81.5% | 77.1% | 65.9% | Non-Toxic | Not Active | Active | Drug uptake [11]: Active; inhibition in vivo at 2.5 mg/kg [12]: 100%; inhibition in vivo at 5 mg/kg [18]: 100% |
| CCCO/N=C(\C)c1c(C)c2cc3nc(c4c5[nH]c(cc6nc(cc1[nH]2)[C@@H](C)[C@@H]6CC)c(C)c5C(=O)N(OCCC)C4=O)[C@H](CCC(=O)NCCSSCCNC(=O)CC[C@@H]1c2nc(cc4[nH]c(cc5nc(cc6[nH]c7c2C(=O)N(OCCC)C(=O)c7c6C)[C@H](CC)[C@H]5C)c(/C(C)=N/OCCC)c4C)[C@H]1C)[C@H]3C | Not Active | Not Active | Active | Non-Toxic | Active | Not Active | 2 RU | Active | Active | Active | 100% | 97.4% | 93.9% | 88% | 75.5% | Non-Toxic | Not Active | Active | Flu intensity [21]: 4 RU |
